Active and inactive are the calls of the source.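 Rule for the calls, unless noted: active = inhibition above 20% together with a positive visual image hit; inconclusive = visual image hit but inhibition not above 20%; inactive = no visual image hit.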
Key:
[1] = inhibitors of TNFa-induced NFkB p65 translocation, primary screen, imaging, HUVEC, MLSMR starter and 10KST1 sets (AID 438); details: HUVEC TNFa-induced p65 nuclear translocation; cell count: measured here: nuclei count (cytotoxicity indicator), at 2.08 µM; inhibition: at 2 µM, stronger effect = higher value, 0% TNFa-plus-vehicle, 100% no-TNFa wells;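 note: compound added about 3h40 before a 20 min TNFalpha stimulation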;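 for inhibition: signal is the nuclear over cytoplasmic p65 intensity ratio per well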
[2] = reduction of polyQ htt aggregates in cells – imaging, exon1htt(103Q)mCFP cells, high-content imaging, primary screen (AID 483;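 active = visual image review flags a hit and inhibition of aggregation exceeds 20%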;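 note: compound exposure lasted 3 days before fixation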;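 for nuclei count: percent of the per-plate median nuclei count of sample wells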); details: exon1htt(103Q)mCFP cell line, aggregate imaging, at 2 µM; inhibition of aggregation: stronger effect = higher value; nuclei count: measured here: cell count, toxicity
[3] = endothelial E-selectin expression blockers – imaging, HUVEC, immunofluorescence, MLSMR starter and 10KST1 sets, primary screen (AID 487;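 active = visually confirmed hit in the image check and inhibition above 20%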;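 for inhibition: signal is fraction of cell area covered by stained E-selectin grains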;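 for nuclei count: 100% = median nuclei count of all wells on the same plate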); details: HUVEC TNFalpha-induced E-selectin immunofluorescence imaging, at 2 µM; inhibition: stronger effect = higher value; nuclei count: measured here: cell number, toxicity
[4] = target: Voltage-gated potassium channel subunit beta-2 (Rattus norvegicus) (UniProt P62483); assay: inhibitors of rat Kvbeta2 reductase activity – biochemical, NADPH fluorescence, primary screen (AID 622;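 active = fluorescence slope higher than the sample average by over 3 SD, cut at about -0.22 in these data, passing the limit was not always enough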;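 note: slope of raw intensity against log time taken from 70 to 1610 s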); details: recombinant KvBeta, 4-cyanobenzaldehyde reduction, at 10 µM, stronger effect = higher value
[5] = target: Voltage-gated potassium channel subunit beta-2 (Rattus norvegicus) (UniProt P62483); assay: enhancers of rat Kvbeta2 NADPH turnover – biochemical, NADPH fluorescence, primary screen (AID 623;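 active = NADPH fluorescence slope more negative than the mean of all samples by about 3 SD, 99.7% confidence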;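 note: fluorescence intensity change per second fitted from 20 to 320 s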); details: Recombinant KvBeta, NADPH fluorescence decrease slope, 10 min; at 10 µM; stronger effect = lower value
[6] = target: Alpha-2C adrenergic receptor (Homo sapiens) (UniProt P18825); assay: compounds altering alpha2C-coupled GIRK flux – cell-based, HEK293 alpha2C/GIRK1/2, thallium flux, primary screen (AID 624;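 active = fluorescence slope after compound addition differing from the mean of all screened samples at 99.7% confidence, in either direction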;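 note: slope of fluorescence ratio to pre-addition baseline per second over 15 to 24 s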); details: thallium flux BTC fluorescence, at 10 µM, actives lie on both sides
[7] = inhibitors of larval lipid processing in zebrafish, primary screen, whole organism, PED6 fluorescence, gall bladder and intestine (AID 686;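 active = a full or partial loss of lipid-probe fluorescence in the fish gall bladder, intestine or both, judged by eye; inactive = no fluorescence loss, or compound toxic to the fish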;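 note: larvae 5 to 7 days old with five fish per well; signal comes from phospholipase A2 cleavage of quenched PED6 carried via bile; overnight exposure to compound and PED6 before scoring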); details: Zebrafish larvae PED6 lipid processing, fluorescence scoring; screened at 20 µM (by protocol)
Procedure, shortened: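 Test system – live zebrafish larvae aged 5-7 days, whole organism · Buffer or medium – E3 fish medium · Reagent – quenched phospholipase substrate PED6, 100 nM final, ingested by larvae · Doses – 20 µM single dose · Incubation – overnight compound and PED6 incubation · Technique – visual fluorescence microscopy scoring of gall bladder, gut · Read-out basis – visual per-well fluorescence inhibition score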

[8] = blockers of RIG-like receptor reporter activation – cell-based, Sendai virus stimulus, luciferase, 10K MLSCN set, TLR/RLR signaling modifier project, primary screen (AID 602276;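 active = inhibition at or above 50% at 10 µM; inactive = inhibition below 50%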;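 note: firefly luciferase from ISG56 promoter only with Renilla not read in this screen; 0% = Sendai virus plus DMSO and 100% = medium plus DMSO without virus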); details: HEK293 RL24 IRF3 luciferase reporter, at 10 µM, stronger effect = higher value
[9] = TLR3 IRF3 reporter activation blockers – cell-based, poly I:C stimulus, luciferase, 10K MLSCN set, primary screen (AID 602277;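 active = inhibition of the reporter signal at or above 50%; inactive = inhibition below 50%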); details: HEK293-TLR3 RL24 IRF3 luciferase reporter, at 10 µM, stronger effect = higher value

Chain of Voltage-gated potassium channel subunit beta-2 (Rattus norvegicus) (P62483 whole entry, looked up): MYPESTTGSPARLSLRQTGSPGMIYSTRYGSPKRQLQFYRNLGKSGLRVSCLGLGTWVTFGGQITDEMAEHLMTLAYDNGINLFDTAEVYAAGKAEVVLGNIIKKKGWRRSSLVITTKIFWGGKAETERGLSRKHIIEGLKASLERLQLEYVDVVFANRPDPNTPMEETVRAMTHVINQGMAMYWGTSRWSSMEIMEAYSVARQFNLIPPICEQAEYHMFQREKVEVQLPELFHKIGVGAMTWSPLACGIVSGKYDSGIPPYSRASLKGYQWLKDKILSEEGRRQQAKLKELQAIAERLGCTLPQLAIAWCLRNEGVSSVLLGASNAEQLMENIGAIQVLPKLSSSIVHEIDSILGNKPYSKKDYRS
Chain of Alpha-2C adrenergic receptor (Homo sapiens) (P18825 whole entry, looked up): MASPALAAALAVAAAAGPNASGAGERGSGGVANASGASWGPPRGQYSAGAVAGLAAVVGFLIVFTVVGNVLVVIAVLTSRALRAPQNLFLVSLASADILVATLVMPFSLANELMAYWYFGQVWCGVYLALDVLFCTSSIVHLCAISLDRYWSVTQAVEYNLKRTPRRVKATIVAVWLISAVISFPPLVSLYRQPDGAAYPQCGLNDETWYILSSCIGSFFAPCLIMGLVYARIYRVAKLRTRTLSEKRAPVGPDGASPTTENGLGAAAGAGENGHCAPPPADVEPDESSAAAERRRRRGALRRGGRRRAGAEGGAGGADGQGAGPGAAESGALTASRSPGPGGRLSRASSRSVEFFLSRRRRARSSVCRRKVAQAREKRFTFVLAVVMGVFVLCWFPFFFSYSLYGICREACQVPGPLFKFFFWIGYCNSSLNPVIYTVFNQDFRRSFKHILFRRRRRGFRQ

| SMILES | cell count [1] | inhibition [1] | inhibition of aggregation [2] | nuclei count [2] [%] | inhibition [3] | nuclei count [3] [%] | fluorescence slope [4] | NADPH fluorescence slope [5] | slope [6] | outcome [7] | inhibition [8] | inhibition [9] |
| --- | --- | --- | --- | --- | --- | --- | --- | --- | --- | --- | --- | --- |
| CCOC(=O)C1CCN(C(=O)Nc2ccc3nc(C)c(C)nc3c2)CC1 | 331 | 2% (inactive) | 26.1% (inactive) | 84.8 | -20.1% (inactive) | 90.9 | -0.00743 (active) | -2.9e-06 (inactive) | 0.00559 (inactive) | inactive | 8.11% (inactive) | 5.19% (inactive) |
| C=CCn1c(SCC(=O)Nc2ccc3c(c2)OCO3)nc2ccccc2c1=O | 388 | -0.4% (inactive) | 1.9% (inactive) | 96.8 | 37.8% (inactive) | 90.6 | -0.429 (inactive) | -3.8e-05 (inactive) | 0.00549 (inactive) | inactive | 15.8% (inactive) | 14.8% (inactive) |
| COc1ccc(OC)c(NC(=O)CSc2nnc(-c3ccco3)n2-c2ccccc2)c1 | 552 | 10.2% (inactive) | 9.3% (inactive) | 104 | -59.6% (inactive) | 98.9 | -0.466 (inactive) | -3.5e-05 (inactive) | 0.00516 (inactive) | inactive | 12.9% (inactive) | 12.9% (inactive) |
| CCc1n[nH]c2c1C(=O)CC(C)(C)C2 | 438 | -5.8% (inactive) | 4.8% (inactive) | 97.7 | 19.5% (inactive) | 110 | -0.382 (inactive) | -5e-05 (inactive) | 0.00556 (inactive) | inactive | -8.61% (inactive) | -7.25% (inactive) |
| O=C(Nc1nnc(C2CCCC2)s1)C1CCN(S(=O)(=O)c2ccc(Cl)cc2)CC1 | 349 | 0% (inactive) | 18.7% (inactive) | 85.1 | -83.1% (inactive) | 104 | -0.345 (inactive) | -1.7e-05 (inactive) | 0.00671 (inactive) | inactive | 13.4% (inactive) | 6.21% (inactive) |
| Nc1ccc(S(=O)(=O)c2cccc(N)c2)cc1 | 655 | -8.6% (inactive) | -8.8% (inactive) | 81.5 | -2.1% (inactive) | 108 | -0.435 (inactive) | -1.3e-05 (inactive) | 0.00439 (inactive) | inactive | 15.4% (inactive) | 15.8% (inactive) |
| COC(=O)c1ccc(CSc2nnnn2Cc2ccccc2)cc1 | 341 | 3% (inactive) | -32.1% (inactive) | 108 | -32.4% (inactive) | 104 | -0.322 (inactive) | 3.4e-06 (inactive) | 0.00496 (inactive) | inactive | 9.31% (inactive) | 37.9% (inactive) |
| CC(C)(C)C(=O)OCC1OC(n2cnc(C(N)=O)n2)C(O)C1O (stereo not drawn) | 468 | -8.7% (inactive) | 7.9% (inactive) | 88.9 | 49.3% (inactive) | 88 | -0.382 (inactive) | 8.9e-07 (inactive) | 0.00529 (inactive) | inactive | 5.04% (inactive) | 4.14% (inactive) |
| O=C(O)CC(C(=O)Nc1cccc(C(F)(F)F)c1)C1CCCO1 (stereo not drawn) | 548 | -10.1% (inactive) | 9.8% (inactive) | 101 | 2.3% (inactive) | 92.1 | -0.375 (inactive) | -2.9e-05 (inactive) | 0.00461 (inactive) | inactive | -2.64% (inactive) | 7.18% (inactive) |
| Cc1ccc(-c2nn[nH]n2)cc1 | 334 | -7.1% (inactive) | -16.2% (inactive) | 117 | -4.4% (inactive) | 123 | -0.474 (inactive) | -3.8e-05 (inactive) | 0.00429 (inactive) | inactive | 4.2% (inactive) | 10.7% (inactive) |
| CC(=O)N1CCc2cc(S(=O)(=O)NCCC(=O)Nc3cc(C)cc(C)c3)ccc21 | 611 | -11.5% (inactive) | 15.1% (inactive) | 97.8 | 25.9% (inactive) | 98 | -0.399 (inactive) | -8.9e-05 (inactive) | 0.00432 (inactive) | inactive | 12.9% (inactive) | 12.5% (inactive) |
| CC(CCc1ccccc1)NC(=O)C1CCN(S(=O)(=O)c2cnc[nH]2)CC1 (stereo not drawn) | 554 | -20.8% (inactive) | -7.9% (inactive) | 107 | 16.4% (inactive) | 110 | -0.367 (inactive) | -5.5e-05 (inactive) | 0.00556 (inactive) | inactive | 9.51% (inactive) | 18% (inactive) |
| CC1=C(C(=O)N2CCOCC2)C(c2ccccc2F)C2=C(CCCC2=O)N1 (stereo not drawn) | 401 | -0.8% (inactive) | -15% (inactive) | 111 | -24.5% (inactive) | 121 | -0.314 (inactive) | 4.2e-06 (inactive) | 0.00583 (inactive) | inactive | 3.26% (inactive) | 6.93% (inactive) |
| CCCn1c(SCC(=O)NC(=O)NCc2ccco2)n[nH]c1=O | 424 | 3.7% (inactive) | -7.6% (inactive) | 73.3 | -178% (inactive) | 117 | -0.39 (inactive) | -3.4e-05 (inactive) | 0.00519 (inactive) | inactive | 2.79% (inactive) | 15.3% (inactive) |

— PubChem BioAssay
